Experimental data: ChEMBL document CHEMBL1157829, “2-imino-thiazolidin-4-one derivatives as potent, orally active S1P1 receptor agonists” (J Med Chem, 2010)
Active and inactive are the calls of the source. The rule behind the calls is not given here.

Tests used:
[1] = target: T1, Sphingosine 1-phosphate receptor 3 (Homo sapiens, UniProt Q99500); assay: Agonist activity at human recombinant S1P3 receptor expressed in HEK cells by GTPgammaS binding assay; format: functional, HEK293
Method in brief: (§1)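 Membranes from cells expressing recombinant receptor. Buffer: 20 mM Hepes pH 7.4, 100 mM NaCl, 5 mM MgCl2, 0.1% fatty-acid-free BSA, 2.5% DMSO. GDP 1 µM for S1P1, 3 µM for S1P3. Compound preincubated with membranes 30 min at RT, then 50 pM 35S-GTPγS added for 1 h at RT. Bound label collected by filtration and counted. […] Values are geometric means of independent experiments.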

[2] = target: T2, Sphingosine 1-phosphate receptor 4 (Homo sapiens, UniProt O95977); assay: Agonist activity at human recombinant S1P4 receptor expressed in CHO cells by GTPgammaS binding assay; format: functional, cell-based
T2 sequence (O95977 whole entry): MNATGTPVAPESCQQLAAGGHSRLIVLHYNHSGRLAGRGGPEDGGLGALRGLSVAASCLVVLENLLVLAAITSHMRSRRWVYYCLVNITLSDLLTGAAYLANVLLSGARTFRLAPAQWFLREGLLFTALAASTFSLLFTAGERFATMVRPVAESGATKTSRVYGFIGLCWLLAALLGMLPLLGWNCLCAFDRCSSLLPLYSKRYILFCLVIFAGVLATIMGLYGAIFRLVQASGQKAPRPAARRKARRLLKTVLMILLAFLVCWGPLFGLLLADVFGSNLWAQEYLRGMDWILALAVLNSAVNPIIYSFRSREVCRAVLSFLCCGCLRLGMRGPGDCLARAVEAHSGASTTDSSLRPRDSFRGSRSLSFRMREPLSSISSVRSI

[3] = target: T3, Sphingosine 1-phosphate receptor 1 (Homo sapiens, UniProt P21453); assay: Displacement of [33P]S1P from human recombinant S1P1 receptor expressed in HEK cells by scintillation counting; format: cell-based, HEK293
T3 sequence (P21453 whole entry): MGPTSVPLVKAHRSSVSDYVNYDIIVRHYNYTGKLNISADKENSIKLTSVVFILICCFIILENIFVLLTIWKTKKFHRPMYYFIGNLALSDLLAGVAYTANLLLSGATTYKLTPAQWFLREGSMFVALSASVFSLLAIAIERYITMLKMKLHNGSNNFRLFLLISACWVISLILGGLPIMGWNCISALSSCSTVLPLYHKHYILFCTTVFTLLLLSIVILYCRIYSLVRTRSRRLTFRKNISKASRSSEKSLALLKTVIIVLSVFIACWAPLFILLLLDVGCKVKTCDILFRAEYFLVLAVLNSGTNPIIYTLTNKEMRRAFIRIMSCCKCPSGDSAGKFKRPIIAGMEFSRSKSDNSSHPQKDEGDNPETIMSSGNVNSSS
Method in brief: (§2)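 33P-S1P binding to membranes of recombinant receptor-expressing cells. IC50 reported as the geometric mean of independent experiments, with the geometric standard deviation.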

[4] = target: T1, Sphingosine 1-phosphate receptor 3; assay: Displacement of [33P]S1P from human recombinant S1P3 receptor expressed in HEK cells by scintillation counting; format: cell-based, HEK293; method in brief: as §2
[5] = target: T2, Sphingosine 1-phosphate receptor 4; assay: Displacement of [33P]S1P from human recombinant S1P4 receptor expressed in CHO cells by scintillation counting; format: cell-based
[6] = target: T3, Sphingosine 1-phosphate receptor 1; assay: Agonist activity at human recombinant S1P1 receptor expressed in CHO cells by GTPgammaS binding assay; format: functional, cell-based
[7] = target: T1, Sphingosine 1-phosphate receptor 3; assay: Agonist activity at human recombinant S1P3 receptor expressed in CHO cells by GTPgammaS binding assay; format: functional, cell-based
Method in brief: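 Membranes from CHO cells expressing recombinant human receptor. Buffer 20 mM Hepes pH 7.4, 100 mM NaCl, 5 mM MgCl2, 0.1% fatty-acid-free BSA, 2.5% DMSO, GDP (1 uM for S1P1, 3 uM for S1P3), 50 pM 35S-GTPγS. Compound preincubated with membranes 30 min at room temperature, then 1 h with 35S-GTPγS. Reaction filtered and bound label counted. Specific binding is the 10 uM S1P signal minus the no-agonist signal. EC50 is the concentration giving 50% of specific binding; three independent assays.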

Rattus norvegicus [8] = assay: Immunomodulatory activity in normotensive Wistar rat assessed as change in circulating lymphocytes count at 10 mg/kg, po after 3 hrs relative to control; format: functional
Method in brief: (§3)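 Normotensive male Wistar rats were housed on a 12 h light/dark cycle with free chow and water. Compound was dissolved in DMSO and added to 7.5% aqueous gelatin (final 5% DMSO), then given by gavage at 10 mg/kg (n = 6). Vehicle was 95% gelatin (7.5%)/5% DMSO (n = 30). Blood was taken before dosing and at 3, 6 and 24 h and counted by hematology analyzer. Counts are % change from t = 0 h ± SEM.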

Rattus norvegicus [9] = assay: Immunomodulatory activity in normotensive Wistar rat assessed as change in circulating lymphocytes count at 10 mg/kg, po after 6 hrs relative to control; format: functional; method in brief: as §3
Rattus norvegicus [10] = assay: Immunomodulatory activity in normotensive Wistar rat assessed as change in circulating lymphocytes count at 10 mg/kg, po after 24 hrs relative to control; format: functional; method in brief: as §3
[11] = Intrinsic clearance in Wistar rat liver microsomes at 1 uM by LC-MS/MS analysis measured per mg of protein; format: ADME, Microsome
[12] = Intrinsic clearance in Beagle dog liver microsomes at 1 uM by LC-MS/MS analysis measured per mg of protein; format: ADME, Canis lupus familiaris, Microsome
[13] = Intrinsic clearance in human liver microsomes at 1 uM by LC-MS/MS analysis measured per mg of protein; format: ADME, Microsome
[14] = Intrinsic clearance in rat hepatocytes at 1 uM by LC-MS/MS analysis measured per million cells; format: ADME, cell-based, Liver, Hepatocyte
[15] = Intrinsic clearance in Beagle dog hepatocytes at 1 uM by LC-MS/MS analysis measured per million cells; format: ADME, cell-based, Canis lupus familiaris, Liver, Hepatocyte
[16] = Bioavailability in Wistar rat at 3 mg/kg, po and 0.3 mg/kg, iv; format: ADME, organism-based; conditions: in vivo
Method in brief: (§4)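 Male Wistar rats (n = 3) were dosed at 3 mg/kg orally and 0.3 mg/kg intravenously. Plasma pharmacokinetic parameters were derived from these runs.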

[17] = Cmax in Wistar rat at 3 mg/kg, po and 0.3 mg/kg, iv; format: ADME, organism-based; conditions: in vivo; method in brief: as §4
[18] = Half life in Wistar rat at 3 mg/kg, po and 0.3 mg/kg, iv; format: ADME, organism-based; conditions: in vivo; method in brief: as §4
[19] = Clearance in Wistar rat at 3 mg/kg, po and 0.3 mg/kg, iv; format: ADME, organism-based; conditions: in vivo; method in brief: as §4
[20] = Volume of distribution at steady state in Wistar rat at 3 mg/kg, po and 0.3 mg/kg, iv; format: ADME, organism-based; conditions: in vivo, read-out: Vdss; method in brief: as §4
[21] = Bioavailability in Beagle dog at 3 mg/kg, po and 0.3 mg/kg, iv; format: ADME, organism-based, Canis lupus familiaris; conditions: in vivo
Method in brief: (§5)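 Fed male beagle dogs (n = 3) were dosed at 3 mg/kg orally and 0.3 mg/kg intravenously. Plasma exposure was measured to derive bioavailability, Cmax, half-life, clearance and Vss.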

[22] = Cmax in Beagle dog at 3 mg/kg, po and 0.3 mg/kg, iv; format: ADME, organism-based, Canis lupus familiaris; conditions: in vivo; method in brief: as §5
[23] = Half life in Beagle dog at 3 mg/kg, po and 0.3 mg/kg, iv; format: ADME, organism-based, Canis lupus familiaris; conditions: in vivo; method in brief: as §5
[24] = Clearance in Beagle dog at 3 mg/kg, po and 0.3 mg/kg, iv; format: ADME, organism-based, Canis lupus familiaris; conditions: in vivo; method in brief: as §5
[25] = Volume of distribution at steady state in Beagle dog at 3 mg/kg, po and 0.3 mg/kg, iv; format: ADME, organism-based, Canis lupus familiaris; conditions: in vivo, read-out: Vdss; method in brief: as §5
[26] = target: T3, Sphingosine 1-phosphate receptor 1; assay: Agonist activity at human recombinant S1P1 receptor expressed in HEK cells by GTPgammaS binding assay; format: functional, cell-based, HEK293; method in brief: as §1
[27] = target: T4, Sphingosine 1-phosphate receptor 2 (Homo sapiens, UniProt O95136); assay: Agonist activity at human recombinant S1P2 receptor expressed in HEK cells by GTPgammaS binding assay; format: functional, HEK293
T4 sequence (O95136 whole entry): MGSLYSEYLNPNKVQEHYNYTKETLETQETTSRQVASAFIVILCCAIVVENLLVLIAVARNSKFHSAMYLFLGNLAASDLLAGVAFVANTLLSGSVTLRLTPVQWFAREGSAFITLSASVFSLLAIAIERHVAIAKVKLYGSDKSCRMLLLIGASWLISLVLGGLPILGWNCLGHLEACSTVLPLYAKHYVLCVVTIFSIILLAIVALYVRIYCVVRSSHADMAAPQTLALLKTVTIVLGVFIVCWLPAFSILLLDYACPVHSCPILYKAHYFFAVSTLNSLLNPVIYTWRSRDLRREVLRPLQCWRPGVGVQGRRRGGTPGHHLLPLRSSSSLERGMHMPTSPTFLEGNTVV

[28] = target: T5, Sphingosine 1-phosphate receptor 5 (Homo sapiens, UniProt Q9H228); assay: Agonist activity at human recombinant S1P5 receptor expressed in CHO cells by GTPgammaS binding assay; format: functional, cell-based
T5 sequence (Q9H228 whole entry): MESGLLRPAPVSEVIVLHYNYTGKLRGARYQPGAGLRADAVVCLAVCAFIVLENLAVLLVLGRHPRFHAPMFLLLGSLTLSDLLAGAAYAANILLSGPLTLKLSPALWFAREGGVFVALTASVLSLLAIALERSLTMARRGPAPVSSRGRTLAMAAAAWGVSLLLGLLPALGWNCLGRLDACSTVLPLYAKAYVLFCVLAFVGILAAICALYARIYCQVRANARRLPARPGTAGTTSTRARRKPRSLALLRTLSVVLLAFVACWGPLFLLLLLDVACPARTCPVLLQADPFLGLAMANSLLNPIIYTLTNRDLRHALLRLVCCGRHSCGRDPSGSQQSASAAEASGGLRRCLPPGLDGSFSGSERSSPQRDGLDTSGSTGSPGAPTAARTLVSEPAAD

[29] = target: T4, Sphingosine 1-phosphate receptor 2; assay: Displacement of [33P]S1P from human recombinant S1P2 receptor expressed in HEK cells by scintillation counting; format: cell-based, HEK293
[30] = target: T5, Sphingosine 1-phosphate receptor 5; assay: Displacement of [33P]S1P from human recombinant S1P5 receptor expressed in CHO cells by scintillation counting; format: cell-based
[31] = target: T6, Sphingosine 1-phosphate receptor 4 (Homo sapiens) (UniProt O95977); assay: Agonist activity at human recombinant S1P4 receptor expressed in CHO cells at 10 uM by GTPgammaS binding assay relative to S1P; format: functional, cell-based
T6 sequence (whole entry): T2 sequence (O95977 whole entry)
Method in brief: (§6)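 In the same CHO-membrane 35S-GTPγS binding assay with human receptor, maximal activity at 10 uM compound was expressed as a percentage of the effect induced by S1P.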

[32] = target: T5, Sphingosine 1-phosphate receptor 5; assay: Agonist activity at human recombinant S1P5 receptor expressed in CHO cells at 10 uM by GTPgammaS binding assay relative to S1P; format: functional, cell-based; method in brief: as §6
Canis familiaris = assay: Immunomodulatory activity in Beagle dog assessed as decrease in circulating lymphocytes count at 5 mg/kg, po after 24 hrs; format: functional, organism-based; set-up: dose 5 mg/kg; conditions: Canis lupus familiaris
[33] = Half life in human administered as single ascending dose; format: ADME, organism-based; conditions: in vivo
Rattus norvegicus [34] = assay: Immunomodulatory activity in normotensive Wistar rat assessed as change in circulating lymphocytes count at 30 mg/kg, po after 3 to 24 hrs relative to control; format: functional, organism-based; set-up: dose 30 mg/kg
Method in brief: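 Normotensive male Wistar rats received compound by gavage as a suspension in 7.5% gelatin with 5% DMSO. Blood lymphocytes were counted on a hematology analyzer before dosing and at 3, 6 and 24 h after dosing.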

[35] = Cmax in Wistar rat at 10 mg/kg, po and 1 mg/kg, iv; format: ADME, organism-based; conditions: in vivo
Method in brief: (§7)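 Male Wistar rats (n = 3) were dosed at 10 mg/kg orally and 1 mg/kg intravenously. Plasma pharmacokinetic parameters were derived from these runs.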

[36] = Bioavailability in Wistar rat at 10 mg/kg, po and 1 mg/kg, iv; format: ADME, organism-based; conditions: in vivo; method in brief: as §7
[37] = Half life in Wistar rat at 10 mg/kg, po and 1 mg/kg, iv; format: ADME, organism-based; conditions: in vivo; method in brief: as §7
[38] = Clearance in Wistar rat at 10 mg/kg, po and 1 mg/kg, iv; format: ADME, organism-based; conditions: in vivo; method in brief: as §7
[39] = Volume of distribution at steady state in Wistar rat at 10 mg/kg, po and 1 mg/kg, iv; format: ADME, organism-based; conditions: in vivo, read-out: Vdss; method in brief: as §7

T1 sequence (Q99500 whole entry): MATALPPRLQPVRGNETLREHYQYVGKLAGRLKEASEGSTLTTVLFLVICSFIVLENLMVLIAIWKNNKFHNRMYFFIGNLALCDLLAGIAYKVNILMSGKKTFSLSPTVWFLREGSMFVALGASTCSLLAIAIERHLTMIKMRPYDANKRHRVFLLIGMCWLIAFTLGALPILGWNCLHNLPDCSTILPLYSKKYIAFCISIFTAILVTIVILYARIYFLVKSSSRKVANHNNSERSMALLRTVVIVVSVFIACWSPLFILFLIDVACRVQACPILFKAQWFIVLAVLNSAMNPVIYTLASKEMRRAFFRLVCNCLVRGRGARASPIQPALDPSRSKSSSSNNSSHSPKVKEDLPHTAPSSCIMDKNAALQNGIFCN

Row | Structure (SMILES) | EC50 [1] [nM] | EC50 [2] [nM] | IC50 [5] [nM] | EC50 [6] [nM] | EC50 [7] [nM] | Activity (Rattus norvegicus [8]) [%] | Activity (Rattus norvegicus [9]) [%] | Activity (Rattus norvegicus [10]) [%] | microsomal CLint at 1 µM [11] [µL/min/mg] | microsomal CLint at 1 µM [13] [µL/min/mg] | hepatocyte CLint at 1 µM [14] [µL/min/1e6 cells] | bioavailability [16] [%] | Cmax [17] [ng/mL] | half-life [18] [h] | clearance [19] [mL/min/kg] | Vd [20] [L/kg] | further results
1 | CCCCCCCCCCCCC/C=C/[C@@H](O)[C@@H](N)COP(=O)(O)O | 0.7 | 164 | 2.9 | – | – | – | – | – | – | – | – | – | – | – | – | – | IC50 [3]: 0.1 nM; IC50 [4]: 0.2 nM
2 | CCC/N=C1\S/C(=C\c2ccc(OC[C@@H](O)CO)c(Cl)c2)C(=O)N1c1ccccc1C | 105 | 1110 | 1960 | 9.1 | 123 | -65 | -63 | -18 | 56 | 4 | 3.7 | 35 | 409 | 1.3 | 25 | 3.3 | microsomal CLint at 1 µM [12]: 7 µL/min/mg; hepatocyte CLint at 1 µM [15]: 1 µL/min/1e6 cells; bioavailability [21]: 69%; Cmax [22]: 1360 ng/mL; half-life [23]: 10 h; clearance [24]: 1.3 mL/min/kg; Vd [25]: 0.9 L/kg; EC50 [26]: 5.7 nM; EC50 [27]: > 10000 nM; EC50 [28]: 59.1 nM; IC50 ([3]; read-out: IC50): 6 nM; IC50 [29]: > 10000 nM; IC50 ([4]; read-out: IC50): 2070 nM; IC50 [30]: 142 nM; Activity [31]: 18%; Activity [32]: 42%; Activity (Canis familiaris): Active; half-life [33]: 22 h
3 | CCC/N=C1\S/C(=C\c2ccc(O)c(Cl)c2)C(=O)N1c1ccccc1C | – | – | – | – | 81 | 29 | 24 | 40 | 229 | 7 | – | < 1 | 8.1 | 0.2 | 92 | 1.1 | Activity (Rattus norvegicus [34]): inactive
4 | CC(C)/N=C1\S/C(=C\c2ccc(OCCO)cc2)C(=O)N1c1ccccc1 | – | – | – | 95 | 114 | – | – | – | 4 | 4 | 12 | – | – | – | – | – | Cmax [35]: 499 ng/mL; bioavailability [36]: 72%; half-life [37]: 2 h; clearance [38]: 32 mL/min/kg; Vd [39]: 4 L/kg
